High-throughput results as filed in PubChem BioAssay.
Most compounds without a hit are left out; they make up all but 9% or so of the library.
mHtt clearance: mutant huntingtin protein clearance; AID 853; HeLa Exon1htt(103Q)mCFP, aggregate imaging; zero = plate's median compound well; hit rate 0.42% among 47,000; inhibition, % at 1.5 µM;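 active means inhibition of aggregate fluorescence above about 70%, also judged a hit by eye on the cell image, limit read from the data, passing the limit was not always enough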;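 further: cells exposed to compound for three days before fixation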
AP complement: alternative pathway complement inhibition, orthogonal assay; inhibition, % at 5 µM; hit rate 0.08% among 62,000; AID 1235; Human serum alternative complement pathway, LPS-coated ELISA, C3 deposition; tested in compound mixtures;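 active means inhibition above 30% in each of the two pooled mixtures holding the compound, so the lower value exceeds 30%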;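 further: 0% = serum in Mg-EGTA without compound and 100% = EDTA serum blank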
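Assay system: human serum alternative complement pathway, C3 deposition on LPS-coated wells; Dosing: 5 µM per compound in ten-compound mixtures; Detection: Anti-C3 ELISA, OD 450 nm; Buffer or medium: Mg2+-EGTA GVB++ buffer containing human serum at 1:15 dilution; Timing: 1 h at 37 °C; Replication: two different pools per compound.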
M1 ag: M1 muscarinic receptor agonism. CHO-M1 cells, Fluo-4 calcium fluorescence, agonist mode; hits give high values. hit rate 3% among 64,000. B-score at 10 µM. AID 626;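 active means fluorescence rise, raw or as B-score row- and column-corrected plate score, outside the 99.7% band of its plate's samples, either direction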
D1 allo mod: allosterically modulates the human D1 dopamine receptor; P21728; HEK293 D1, CRE-luciferase, dopamine EC30 potentiation; actives deviate in either direction; B-score at 10 µM; hit rate 5.9% among 58,000;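 active means luminescence count or its row- and column-corrected plate score outside the 99.7% band of the plate's sample wells, on either side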
Target sequence (P21728 whole entry, looked up): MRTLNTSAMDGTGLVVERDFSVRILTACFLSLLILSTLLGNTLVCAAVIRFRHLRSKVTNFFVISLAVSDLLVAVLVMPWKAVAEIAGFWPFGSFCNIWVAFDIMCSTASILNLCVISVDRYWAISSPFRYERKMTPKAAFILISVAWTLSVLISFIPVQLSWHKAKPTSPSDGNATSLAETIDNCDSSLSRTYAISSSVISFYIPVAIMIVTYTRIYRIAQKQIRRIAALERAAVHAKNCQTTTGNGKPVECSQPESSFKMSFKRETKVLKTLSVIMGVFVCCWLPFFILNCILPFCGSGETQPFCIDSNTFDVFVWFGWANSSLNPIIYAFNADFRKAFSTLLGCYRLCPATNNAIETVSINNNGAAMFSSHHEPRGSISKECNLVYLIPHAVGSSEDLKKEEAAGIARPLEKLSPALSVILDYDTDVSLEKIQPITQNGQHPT
M1 antag: antagonists of rat M1 muscarinic receptor; hit rate 3.4% among 64,000; AID 628; CHO-M1 cells, Fluo-4 calcium, ACh EC80 antagonist mode; hits give low values; B-score at 10 µM; P08482;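 active means calcium fluorescence response, raw or row-and-column corrected B-score, differing from the plate sample mean either way at a set confidence level, mostly lower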
D1 mod confirm: confirmation of human D1 dopamine receptor allosteric modulators; HEK293 D1 CRE-luciferase, dopamine EC30 potentiation; hits give high values; hit rate 88% among 2,200; shares compounds with D1 allo mod; luminescence at 10 µM;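 active means luminescence in either of two replicates above the same-plate mean plus 3 SD of the low-dose dopamine control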
D1 no dopamine: D1 (human) signaling in absence of dopamine | hit rate 0.8% among 1,900 | shares compounds with D1 allo mod | luminescence at 10 µM | AID 646 | HEK293 D1 CRE-luciferase, luminescence, no dopamine; hits give high values; in the data active means luminescence above about 3900
Isoprot counter: alters isoproterenol CRE-luciferase response in HEK293 cells | HEK293 D1 CRE-luciferase, isoproterenol EC30 counter-screen | hit rate 63% among 2,200 | shares compounds with D1 allo mod | AID 647 | calls only at 10 µM;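 active means luminescence in either replicate above plate mean of wells with a partly effective reference agonist dose plus 3 SD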;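 further: isoproterenol raises cAMP through native beta-adrenoceptor Gs so signal bypasses D1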
Starred values were filed as active, the others as inactive; i = inactive; . = not tested or not shown; + = active, no number.

SMILES	mHtt clearance	AP complement	M1 ag	D1 allo mod	M1 antag	D1 mod confirm	D1 no dopamine	Isoprot counter
NC1=NC(c2ccc(F)cc2)n2c(nc3ccccc32)N1 (centres undefined)	38	16	0.84	-0.44	0.97	.	.	.
CCCCn1c(N(CCOC(C)=O)C(C)=O)nc2ccccc21	37	14	-0.2	-1	1	.	.	.
O=C(CN(Cc1cccs1)C(=O)CSc1nnc(COc2ccccc2)o1)NC1CCCCC1	-24	.	.	.	.	.	.	.
C=CCOc1ccc(/C(CC)=N/O)c(OC)c1	45	9	-0.027	3.4*	0.33	8264*	1700	i
CSc1nc2c(c(=O)[nH]c(=O)n2C)n1C/C=C(\C)Cl	69	8	1.1	15*	0.29	24712*	1588	+
CN1CCN(CCC(=O)N2c3ccccc3Sc3ccc(C(F)(F)F)cc32)CC1	28	.	.	.	.	.	.	.
COc1ccc(-c2c(C)nn(-c3ccccc3)c2N)cc1OC	1	.	.	.	.	.	.	.
CCOC(=O)C1CCN(Cc2ccc(F)cc2)CC1	36	0	-0.64	-0.61	-0.88	.	.	.
CCCCCn1c(Sc2nc3ccccc3s2)nc2c1c(=O)[nH]c(=O)n2C	-26	4	0.068	17*	0.81	22672*	1660	+
CCn1cc(C(=O)NC2CCCCC2C)c(=O)c2ccc(C)nc21 (centres undefined)	-26	-13	0.42	0.85	0.81	.	.	.
O=C(CSc1nnc2scc(-c3ccc(Cl)cc3)n12)NCc1ccc2c(c1)OCO2	34	-1	0.42	6.3*	-0.023	13884*	1740	+
Cc1cc(NC(=O)C2CCC2)n(-c2ccccn2)n1	.	.	0.27	7.6*	0.61	20484*	1604	+
CCOC(=O)c1c(C)c(C(=O)NCc2ccccc2OC)c(C)n1C	27	9	0.16	3.6*	-1.9	7232*	1476	i
CSc1ccccc1-n1nnnc1SCc1ccccc1	5	6	0.05	3.8*	0.35	7588*	.	i
Clc1ccccc1OCCCCn1ccnc1	-16	-2	2.2	-0.19	0.31	.	.	.
CC(C)=CCC(C)(C)CNC(=O)NC1CCCCC1	.	.	-0.67	.	0.0064	.	.	.
Cc1nnc(NC(=O)C2CCCN(S(=O)(=O)Cc3ccccc3)C2)s1 (centres undefined)	.	-9	0.59	-0.32	0.24	.	.	.
CCOCCCn1c(=NC(=O)c2ccc(OC)c(OC)c2)c(C#N)cc2c(=O)n3cccc(C)c3nc21	-4	.	.	.	.	.	.	.
O=c1c2cc3ccccc3n2cnn1Cc1ccccc1F	.	15	1.5	3.1*	-0.33	21084*	1636	+
CCC(C)(C)n1c(=O)[nH]c2c(c1=O)CCC2	-30	19	-0.33	4.3*	0.33	6624	1544	i
CCCCOC(=O)C1=C(C)Nc2ncnn2C1c1cccc(OC)c1OC (centres undefined)	.	7	0.057	0.035	0.019	.	.	.
CC(=O)c1cccc(NC2c3ncccc3C(=O)N2Cc2ccco2)c1 (centres undefined)	.	2	1.1	20*	1.1	19736*	.	+
Cc1cccc(NC(=O)c2cnc3sccn3c2=O)c1	.	12	0.072	-2.1	-0.64	.	.	.
OC(CN1CCOCC1)CN1CCOCC1	21	8	-0.53	2.6*	-0.23	6000	1732	i
CCOC(=O)c1sc(NC(NC(=O)c2ccco2)(C(=O)OC)C(F)(F)F)nc1C (centres undefined)	-85	7	0.14	5.6*	-2	8940*	1520	+
SMILES	mHtt clearance	AP complement	M1 ag	D1 allo mod	M1 antag	D1 mod confirm	D1 no dopamine	Isoprot counter
Cn1c(=O)c2cc(NC(=O)c3ccccc3Cl)c(=O)oc2n(C)c1=O	.	21	-0.44	-0.25	0.28	.	.	.
CC(=O)c1cc(C#N)c(SCC(=O)OC(C)(C)C)nc1C	-31	25	-0.72	3.4*	0.0098	10808*	1660	i
CCOC(=O)C(C)Sc1nc2c(c(=O)[nH]c(=O)n2C)n1C/C=C(/C)Cl (centres undefined)	22	10	-0.18	9.3*	0.12	12104*	1572	+
CCN1C(=O)/C(=c2/s/c(=C3\SC(C)=C(C)N3CC)c(=O)n2CC)N(c2ccccc2)C1=S	16	.	.	.	.	.	.	.
Cn1c(-c2ccc(F)cc2)cnc1NCc1cccc(F)c1	13	.	.	.	.	.	.	.
CCN(C(=O)Cc1cccs1)c1nnc(-c2cccnc2)s1	.	-32	-0.84	2.8	0.45	.	.	.
CCOC(=O)c1c(C)c2c(n1C)CCC/C2=N\O	i	-11	1	6.5*	-0.13	9680*	1536	+
Cc1cc(C)c(C#N)c(SCc2ccc(C#N)cc2)n1	15	13	1.3	7.4*	-1	7996*	1632	i
Cc1cc(SCC#N)n2nc(C)c(-c3ccccc3)c2n1	.	15	-1.5	14*	0.027	14516*	1608	+
CCOc1ccc(CCNC(=O)C2CCC(=O)N2C2CCCCC2)cc1OCC (centres undefined)	.	10	1.3	0.65	0.44	.	.	.
COc1ccc2c(C)cc(=O)oc2c1C	-46	1	-0.049	5.7*	-0.013	11556*	.	+
COc1ccccc1N1CCN(C(=O)CCCCn2c(=O)[nH]c3ccsc3c2=O)CC1	.	7	0.28	0.17	0.19	.	.	.
CCCCCOc1ccc(C(=O)NCC(=O)NCC(=O)OCC)cc1	42	.	-1.3	0.00052	-0.28	.	.	.
Cc1cc(C)c2c(c1)-c1cc(C)nn1C(c1ccc3c(c1)OCO3)N2 (centres undefined)	.	-13	0.88	4.4*	-0.14	10424*	.	+
CCSc1ncc(Cl)c(C(=O)Nc2ccc(S(=O)(=O)Nc3onc(C)c3C)cc2)n1	10	7	0.82	5.6*	0	11540*	1528	i
Fc1ccccc1CSc1nnnn1-c1ccc2c(c1)OCO2	50	11	0.64	5.1*	-0.27	11056*	1596	i
CN/C=C1\C(=O)C(C)(C)Oc2ccc3ccc(=O)oc3c21	10	12	1.5	1.3	0.078	.	.	.
Cc1c(NC(=O)c2c(F)c(F)c(F)c(F)c2F)c(=O)n(-c2ccccc2)n1C	.	21	-1.1	1	-0.037	.	.	.
O=C(O)c1ccc2noc(-c3ccccc3)c2c1	-27	7	-0.89	3*	0.29	6504	1520	i
Cc1nc(SCc2nc3ccccc3[nH]2)c2oc3ccccc3c2n1	-11	2	0.022	4.5	-0.098	.	.	.
COc1ccc(N2C(=O)CCC(C(=O)N3CCCCC3)C2c2ccc(F)cc2)cc1 (centres undefined)	.	15	-0.3	0.82	-0.42	.	.	.
COC(=O)CN(c1ccccc1F)S(=O)(=O)c1ccccc1	.	10	-0.17	-0.19	0.021	.	.	.
COc1cccc(C(=O)SC2=NCCS2)c1	-239	-3	1.1	-0.26	-0.75	.	.	.
